Test results from ChEMBL document CHEMBL4477205, “Discovery of New Chemical Entities for Old Targets: Insights on the Lead Optimization of Chromone-Based Monoamine Oxidase B (MAO-B) Inhibitors” (J Med Chem, 2016).
The source made the active and inactive calls. The calls are words filed in the database; no cut-off is given here.

Experiments:
[1] = target: T1, Amine oxidase [flavin-containing] B (Homo sapiens, UniProt P27338); assay: biochemical; format: cell-based, BTI-TN-5B1-4
T1 sequence (P27338 whole entry): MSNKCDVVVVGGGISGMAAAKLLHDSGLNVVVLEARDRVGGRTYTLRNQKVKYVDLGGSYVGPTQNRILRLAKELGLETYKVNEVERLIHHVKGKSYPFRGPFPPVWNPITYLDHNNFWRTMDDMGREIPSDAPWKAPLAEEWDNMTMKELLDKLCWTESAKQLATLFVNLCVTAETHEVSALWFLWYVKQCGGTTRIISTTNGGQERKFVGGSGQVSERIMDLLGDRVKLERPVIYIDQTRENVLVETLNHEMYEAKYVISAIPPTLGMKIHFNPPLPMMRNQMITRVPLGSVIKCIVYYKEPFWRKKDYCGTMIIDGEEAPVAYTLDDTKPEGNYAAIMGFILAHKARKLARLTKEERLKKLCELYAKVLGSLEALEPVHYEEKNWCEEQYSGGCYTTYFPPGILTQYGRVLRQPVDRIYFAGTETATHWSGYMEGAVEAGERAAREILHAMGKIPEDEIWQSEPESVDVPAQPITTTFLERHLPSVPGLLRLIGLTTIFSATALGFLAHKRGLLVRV

[2] = target: T2, Amine oxidase [flavin-containing] A (Homo sapiens, UniProt P21397); assay: Inhibition of human microsomal MAO-A expressed in recombinant baculovirus infected insect BTI-TN-5B1-4 cells assessed as reduction in H2O2 production at 10 uM using p-tyramine as substrate after 15 mins by fluorescence assay
T2 sequence (P21397 whole entry): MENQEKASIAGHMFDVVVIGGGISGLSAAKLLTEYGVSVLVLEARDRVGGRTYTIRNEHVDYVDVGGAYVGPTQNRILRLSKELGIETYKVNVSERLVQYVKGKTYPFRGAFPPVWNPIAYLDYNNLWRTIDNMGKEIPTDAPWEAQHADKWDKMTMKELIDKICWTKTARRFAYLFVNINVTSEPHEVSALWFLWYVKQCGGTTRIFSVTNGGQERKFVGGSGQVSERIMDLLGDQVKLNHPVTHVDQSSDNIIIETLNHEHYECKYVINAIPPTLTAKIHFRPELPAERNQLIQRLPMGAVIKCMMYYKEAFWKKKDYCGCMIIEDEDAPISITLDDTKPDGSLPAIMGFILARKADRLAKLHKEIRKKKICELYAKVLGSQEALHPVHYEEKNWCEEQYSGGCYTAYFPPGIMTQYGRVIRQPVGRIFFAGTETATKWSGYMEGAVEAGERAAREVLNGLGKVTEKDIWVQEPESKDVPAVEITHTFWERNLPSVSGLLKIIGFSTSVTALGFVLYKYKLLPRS

[3] = organism: Homo sapiens; assay: Selectivity index, ratio of IC50 for human microsomal MAO-A expressed in recombinant baculovirus infected insect BTI-TN-5B1-4 cells to IC50 for human microsomal MAO-B expressed in recombinant baculovirus infected insect BTI-TN-5B1-4 cells
[4] = target: T2, Amine oxidase [flavin-containing] A; assay: Inhibition of human microsomal MAO-A expressed in recombinant baculovirus infected insect BTI-TN-5B1-4 cells assessed as reduction in H2O2 production using p-tyramine as substrate after 15 mins by fluorescence assay
[5] = target: T2, Amine oxidase [flavin-containing] A; assay: Inhibition of human microsomal MAO-A expressed in recombinant baculovirus infected insect BTI-TN-5B1-4 cells assessed as reduction in H2O2 production at 100 uM using p-tyramine as substrate after 15 mins by fluorescence assay
[6] = target: T1, Amine oxidase [flavin-containing] B; assay: Reversible inhibition of human microsomal MAO-B expressed in recombinant baculovirus infected insect BTI-TN-5B1-4 cells assessed as increase in residual enzyme activity at 40 nM after 60 mins; details: bti-tn-5b1-4, 1 h, 0.04 µM
[7] = tested on: SH-SY5Y; assay: Cytotoxicity against human SH-SY5Y cells assessed as cell viability at 10 uM after 24 hrs by MTT assay (reference value: […] +/- 11.7 %); format: functional; details: read-out: Activity
[8] = tested on: SH-SY5Y; assay: Cytotoxicity against human SH-SY5Y cells assessed as cell viability at 1 uM after 24 hrs by MTT assay (reference value: […] +/- 11.7 %); format: functional; details: read-out: Activity
[9] = tested on: SH-SY5Y; assay: Cytotoxicity against human SH-SY5Y cells assessed as reduction in cell viability at 1 to 10 uM after 24 hrs by neutral red uptake assay; format: functional, cell-based
Summary of the method: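 SH-SY5Y cells grown to confluence over 3 days and exposed 24 h to compound at 1 and 10 μM in serum-free medium, with a 0.1% DMSO vehicle control. Neutral red 50 μg/mL added for 2 h at 37 °C. Dye extracted with ethanol/water (1:1) containing 5% acetic acid and read at 540 nm. Uptake expressed as % of control.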

[10] = tested on: SH-SY5Y; assay: Cytotoxicity against human SH-SY5Y cells assessed as reduction in cell viability at 1 uM after 24 hrs by MTT assay; format: functional, cell-based

Compound: O=C(Nc1ccc(O)cc1)c1coc2ccccc2c1=O
- IC50 ([1]; read-out: IC50): 1380 nM
- INH [2]: Not Active
- Ratio IC50 [3]: > 7.2

Compound: O=C(Nc1cc(Cl)c(Cl)c(Cl)c1)c1coc2ccccc2c1=O
- IC50 ([1]; bti-tn-5b1-4): Nd(Insoluble)
- IC50 [4]: Nd(Insoluble)

Compound: O=C(Nc1ccc(Cl)c(Cl)c1)c1coc2ccccc2c1=O
- IC50 ([1]; bti-tn-5b1-4): Nd(Insoluble)
- IC50 [4]: Nd(Insoluble)

Compound: C[C@H](NCc1ccc(OCc2cccc(F)c2)cc1)C(N)=O [SAFINAMIDE]
- INH [5]: Not Active
- inhibition (INH) [6]: Active

Compound: O=C(Nc1ccc(S)cc1)c1coc2ccccc2c1=O
- IC50 ([1]; bti-tn-5b1-4): Nd(Insoluble)
- IC50 [4]: Nd(Insoluble)

Compound: O=C(Nc1cccc(Cl)c1)c1coc2ccccc2c1=O
- viability at 10 µM [7]: 43.7%
- viability at 1 µM [8]: 64.3%
- Activity [9]: inactive

Compound: Cc1ccc(NC(=O)c2coc3ccccc3c2=O)cc1C
- viability at 10 µM [7]: 74.5%
- Activity [9]: inactive
- Activity [10]: inactive
